Results filed as inconclusive are left out. Calls of active or inactive are those of the source.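 Rule for the calls: active = dose curve reaching 10% of the positive control caspase signal at or below the top valid dose; inconclusive = no clear call, values can overlap the other calls; inactive = reverse-direction response, or no crossing within range.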
Assay: apoptosis induction in Mcl1-reliant human cancer line – cell-based, HMC 1-8, luminescence, dry powder, set 3, counter-screen for A1 inhibitor project, dose response (AID 504348)
Conditions: HMC 1-8 cells, caspase-Glo luminescence, 4 h; series mostly up to 35 µM; caspase activation: at the top concentration
Summary of the method: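 Medium: RPMI-1640 growth medium with 10% FBS / Material: HMC 1-8 human cancer line, low A1 / Quantity: 2500 cells per well / Timing: 4 h compound exposure, 37 °C, plus 1 h room-temperature detection / Technique: luminescence with CaspaseGlo reagent diluted 1:1 in 50 mM HEPES / Dosing: pinned compound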
With Cn1c(=O)c(Sc2ccccn2)c(Sc2ccccn2)c2ccccc21 the “caspase activation” value was 5.11% (inactive).
In the case of CCn1c(=O)c([N+](=O)[O-])c(Sc2ccc(C)cc2)c2ccccc21, the “caspase activation” value is reported as 1.28% (inactive).
With Cc1ccc(Sc2c([N+](=O)[O-])c(=O)n(Cc3ccccc3)c3ccccc23)cc1 the “caspase activation” value was 10.5% (inactive).
For O=C(COc1ccc(Cl)cc1Cl)NNc1nc(N2CCOCC2)nc(N2CCOCC2)n1, the “caspase activation” value was -3.76% (inactive).
With COc1ccc(N2CCN(c3nc(NCCc4ccc(OC)c(OC)c4)nc(N4CCOCC4)n3)CC2)cc1 the “caspase activation” value was -0.364% (inactive).
With C/C(=N\Nc1nc(N2CCCCC2)nc(N2CCCCC2)n1)c1ccc(F)cc1 the “caspase activation” value was 5.7% (inactive).
For COc1ccc(CCNc2nc(N3CCCC3)nc(N3CCCC3)n2)cc1OC, the “caspase activation” value was 1.28% (inactive).
For COCCn1c(=O)c([N+](=O)[O-])c(Sc2ccc(C)cc2)c2ccccc21, the “caspase activation” value was 13.3% (inactive).
In the case of COc1ccc(CCNc2nc(N3CCOCC3)nc(N3CCOCC3)n2)cc1OC, the “caspase activation” value is reported as 2.47% (inactive).
With O=c1[nH]c2ccccc2c(Cl)c1[N+](=O)[O-] the “caspase activation” value was 13.4% (inactive).
With COc1nc2ccccc2c(Sc2ccc(C)cc2)c1[N+](=O)[O-] the “caspase activation” value was -4.59% (inactive).

Source: PubChem BioAssay AID504348 (Broad Institute, 2011)
